Calls of active or inactive are those of the source. The rule behind the calls is not given here.
How the values were obtained:
[1] = biological target: P2Y purinoceptor 1 (Meleagris gallopavo) (UniProt P49652); experiment: Agonist activity by measuring Purinoceptor P2Y1-promoted phospholipase C activity in turkey erythrocyte membranes; No effect as either agonist or antagonist at 10 uM; type: functional, cell membranes
Method in brief: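 Turkey erythrocytes labelled 18–24 h at 37 °C with 2-[3H]myo-inositol in inositol-free DMEM. Ghosts (about 175 μg protein) incubated 5 min at 30 °C in pH 7.0 Hepes/KCl buffer with EGTA, CaCl2 and MgSO4, plus 1 μM GTPγS and the agonist. Total [3H]inositol phosphates separated by anion exchange. EC50 from four-parameter logistic fit, at least three experiments.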

Rattus norvegicus = species on record: Rattus norvegicus; experiment: Hydrolysis rate of compound as substrate of purified recombinant rat Ecto-5'-nucleotidase; type: functional; design: scale not given: the % may be the effect or the level left
Method in brief: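 Purified baculovirus-expressed rat ecto-5′-nucleotidase (0.5 μg) incubated 10 min at 37 °C with 100 μM (final) substrate in Tris-buffered saline containing 0.4 mM MgCl2, pH 7.4. Reaction stopped with 5% TCA. Released inorganic phosphate measured by the Lanzetta method. Activity expressed relative to AMP (100%). Two experiments, each in duplicate.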

P2Y purinoceptor 1 [2] = biological target: T1, P2Y purinoceptor 1 (Homo sapiens, UniProt P47900); experiment: Accumulation of inositol phosphate in 1321N1 astrocytoma cells expressing human P2Y1 purinoceptor; type: cell-based
Method in brief: (§1)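 Inositol phosphate accumulation measured in 1321N1 human astrocytoma cells stably expressing human P2Y1, P2Y2, P2Y4 or P2Y11 receptor. Full concentration–effect curves, repeated in at least three separate experiments run in duplicate or triplicate. EC50 from four-parameter logistic fit. Relative efficacy (%) taken against a maximal effective concentration of UTP or UDP in the same experiment.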

P2Y purinoceptor 1 [3] = biological target: T1, P2Y purinoceptor 1; experiment: Agonist activity by measuring inositol phosphate accumulation in 1321N1 human astrocytoma cells stably expressing human P2Y purinoceptor 1; No effect as either agonist or antagonist at 10 uM; type: functional; method in brief: as §1
P2Y purinoceptor 2 [4] = biological target: T2, P2Y purinoceptor 2 (Homo sapiens, UniProt P41231); experiment: Agonist activity by measuring inositol phosphate accumulation in 1321N1 human astrocytoma cells stably expressing human P2Y purinoceptor 2; No effect as either agonist or antagonist at 10 uM; type: functional
[5] = biological target: T3, Ectonucleoside triphosphate diphosphohydrolase 1 (Rattus norvegicus) (UniProt P97687); experiment: Hydrolysis rate as substrate of rat Ectonucleoside triphosphate diphosphohydrolase 1 (NTPDase 1) (Ecto-apyrase); design: scale not given: the % may be the effect or the level left
T3 sequence (whole entry): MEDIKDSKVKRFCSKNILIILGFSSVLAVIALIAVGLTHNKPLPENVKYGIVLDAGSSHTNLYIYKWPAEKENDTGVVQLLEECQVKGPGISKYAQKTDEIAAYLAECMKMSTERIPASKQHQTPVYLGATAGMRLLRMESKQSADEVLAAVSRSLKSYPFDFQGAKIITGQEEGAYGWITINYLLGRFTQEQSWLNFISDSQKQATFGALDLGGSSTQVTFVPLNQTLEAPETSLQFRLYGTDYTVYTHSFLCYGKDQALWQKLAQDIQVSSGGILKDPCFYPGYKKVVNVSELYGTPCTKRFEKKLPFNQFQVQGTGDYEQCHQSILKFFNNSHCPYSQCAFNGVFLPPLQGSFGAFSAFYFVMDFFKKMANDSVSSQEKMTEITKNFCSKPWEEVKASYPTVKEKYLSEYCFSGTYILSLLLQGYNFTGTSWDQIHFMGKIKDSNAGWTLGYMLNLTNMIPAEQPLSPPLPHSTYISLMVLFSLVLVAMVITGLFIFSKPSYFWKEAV
Method in brief: (§2)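 Intact CHO cells stably expressing rat NTPDase1 or NTPDase2, seeded 24 h before assay. Incubated at 37 °C in Hepes-buffered saline, pH 7.4, with nucleotide substrate. Supernatant aliquots taken over time and analysed by HPLC at 260 nm. Rate expressed relative to ATP (100%). Nontransfected CHO cells served as control. Two experiments, each in duplicate.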

[6] = biological target: T4, Ectonucleoside triphosphate diphosphohydrolase 2 (Rattus norvegicus) (UniProt O35795); experiment: Hydrolysis rate as substrate of rat Ectonucleoside triphosphate diphosphohydrolase 2 (NTPDase 2) (Ecto-apyrase); design: scale not given: the % may be the effect or the level left; method in brief: as §2
T4 sequence (whole entry): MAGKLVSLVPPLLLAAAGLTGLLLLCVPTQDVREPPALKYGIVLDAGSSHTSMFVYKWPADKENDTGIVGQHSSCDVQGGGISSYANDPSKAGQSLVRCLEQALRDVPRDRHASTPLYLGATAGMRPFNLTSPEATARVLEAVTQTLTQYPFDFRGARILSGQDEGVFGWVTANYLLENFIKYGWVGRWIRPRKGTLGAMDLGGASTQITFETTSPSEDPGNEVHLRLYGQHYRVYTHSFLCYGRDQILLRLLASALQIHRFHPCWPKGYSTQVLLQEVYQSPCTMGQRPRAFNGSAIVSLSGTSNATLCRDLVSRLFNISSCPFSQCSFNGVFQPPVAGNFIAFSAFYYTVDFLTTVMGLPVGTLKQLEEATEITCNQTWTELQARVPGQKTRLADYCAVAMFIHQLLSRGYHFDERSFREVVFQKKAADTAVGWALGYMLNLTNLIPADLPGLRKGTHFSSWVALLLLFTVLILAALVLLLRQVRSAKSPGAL

P2Y purinoceptor 1 [7] = biological target: P2Y purinoceptor 1 (Meleagris gallopavo, UniProt P49652); experiment: Activation of Purinoceptor P2Y1-mediated phospholipase C in turkey erythrocyte membranes; type: cell membranes
Method in brief: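 Turkey erythrocytes labelled 18–24 h at 37 °C with 2-[3H]myo-inositol in inositol-free DMEM. Total [3H]inositol phosphates separated by anion exchange. EC50 from four-parameter logistic fit, at least three experiments.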

[8] = biological target: T5, P2Y purinoceptor 11 (Homo sapiens) (UniProt Q96G91); experiment: Agonist activity by measuring inositol phosphate accumulation in 1321N1 human astrocytoma cells stably expressing human P2Y purinoceptor 11; type: functional; method in brief: as §1
T5 sequence (whole entry): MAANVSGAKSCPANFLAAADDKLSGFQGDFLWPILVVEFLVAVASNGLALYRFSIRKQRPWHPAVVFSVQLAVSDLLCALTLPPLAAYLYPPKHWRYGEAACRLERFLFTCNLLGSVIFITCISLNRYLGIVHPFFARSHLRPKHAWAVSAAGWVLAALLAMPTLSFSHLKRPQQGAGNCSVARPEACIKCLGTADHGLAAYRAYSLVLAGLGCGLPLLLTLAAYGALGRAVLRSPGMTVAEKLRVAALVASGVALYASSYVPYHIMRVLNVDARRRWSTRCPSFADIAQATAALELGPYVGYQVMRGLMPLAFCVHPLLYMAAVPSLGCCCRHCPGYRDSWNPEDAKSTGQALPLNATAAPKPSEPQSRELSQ

[9] = biological target: P2Y purinoceptor 4 (Homo sapiens) (UniProt P51582); experiment: Agonist activity by measuring inositol phosphate accumulation in 1321N1 human astrocytoma cells stably expressing human P2Y purinoceptor 4; type: functional; method in brief: as §1
P2Y purinoceptor 2 [10] = biological target: T2, P2Y purinoceptor 2; experiment: (§3) Agonist activity by measuring inositol phosphate accumulation in 1321N1 human astrocytoma cells stably expressing human P2Y purinoceptor 2; type: functional; method in brief: as §1
[11] = biological target: P2Y purinoceptor 4 (Homo sapiens) (UniProt P51582); experiment: Agonist activity by measuring inositol phosphate accumulation in 1321N1 human astrocytoma cells stably expressing human P2Y purinoceptor 4; No effect as either agonist or antagonist at 10 uM; type: functional; method in brief: as §1
[12] = biological target: T5, P2Y purinoceptor 11 (Homo sapiens); experiment: Agonist activity by measuring inositol phosphate accumulation in 1321N1 human astrocytoma cells stably expressing human P2Y purinoceptor 11; No effect as either agonist or antagonist at 10 uM; type: functional; method in brief: as §1
P2Y purinoceptor 2 [13] = biological target: T2, P2Y purinoceptor 2; experiment: as §3; type: functional; method in brief: as §1; remark: listed apart in the source
[14] = biological target: P2Y purinoceptor 4 (Homo sapiens) (UniProt P51582); experiment: Agonist activity by measuring the agonist potencies of the corresponding ribose- containing nucleotides, for the receptor subtype human P2Y purinoceptor 4; No effect as either agonist or antagonist at 10 uM; type: functional; method in brief: as §1
P2Y purinoceptor 2 [15] = biological target: T2, P2Y purinoceptor 2; experiment: Agonist activity by measuring inositol phosphate accumulation in 1321N1 human astrocytoma cells stably expressing human P2Y purinoceptor 2r; No effect as either agonist or antagonist at 10 uM; type: functional; method in brief: as §1

T2 sequence (P41231 whole entry): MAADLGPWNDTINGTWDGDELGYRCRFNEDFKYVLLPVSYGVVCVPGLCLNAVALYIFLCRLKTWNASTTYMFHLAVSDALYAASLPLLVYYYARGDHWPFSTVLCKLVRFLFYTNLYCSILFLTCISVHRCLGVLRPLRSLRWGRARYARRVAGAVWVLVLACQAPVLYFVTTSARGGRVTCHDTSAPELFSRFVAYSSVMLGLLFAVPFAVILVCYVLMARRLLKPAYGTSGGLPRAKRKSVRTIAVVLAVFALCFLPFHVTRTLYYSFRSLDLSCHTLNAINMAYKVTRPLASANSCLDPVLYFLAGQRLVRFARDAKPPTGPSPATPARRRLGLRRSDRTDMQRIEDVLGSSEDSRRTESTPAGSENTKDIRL
P2Y purinoceptor 1 (Meleagris gallopavo, UniProt P49652), sequence (P49652 whole entry): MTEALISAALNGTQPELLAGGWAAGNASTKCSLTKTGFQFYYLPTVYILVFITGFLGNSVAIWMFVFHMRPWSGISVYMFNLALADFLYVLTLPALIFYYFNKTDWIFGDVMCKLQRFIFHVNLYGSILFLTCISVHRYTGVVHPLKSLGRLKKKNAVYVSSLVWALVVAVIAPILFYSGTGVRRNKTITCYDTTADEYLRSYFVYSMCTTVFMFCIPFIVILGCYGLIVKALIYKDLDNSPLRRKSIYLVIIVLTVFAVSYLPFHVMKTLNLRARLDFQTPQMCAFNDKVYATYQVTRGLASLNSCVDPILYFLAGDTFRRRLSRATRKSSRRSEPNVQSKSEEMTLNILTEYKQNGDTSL
P2Y purinoceptor 1 (Meleagris gallopavo), sequence (P49652 whole entry): as above
T1 sequence (P47900 whole entry): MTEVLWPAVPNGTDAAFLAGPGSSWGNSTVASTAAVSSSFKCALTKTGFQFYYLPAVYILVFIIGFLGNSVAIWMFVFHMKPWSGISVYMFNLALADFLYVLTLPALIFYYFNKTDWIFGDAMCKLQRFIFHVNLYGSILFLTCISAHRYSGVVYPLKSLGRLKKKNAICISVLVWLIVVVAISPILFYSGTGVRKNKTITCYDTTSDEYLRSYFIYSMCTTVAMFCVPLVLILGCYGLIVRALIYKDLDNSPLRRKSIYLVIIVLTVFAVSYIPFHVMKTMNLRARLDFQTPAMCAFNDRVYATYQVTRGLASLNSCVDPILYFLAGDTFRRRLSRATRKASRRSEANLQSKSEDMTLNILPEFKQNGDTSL
P2Y purinoceptor 4 (Homo sapiens), sequence (P51582 whole entry): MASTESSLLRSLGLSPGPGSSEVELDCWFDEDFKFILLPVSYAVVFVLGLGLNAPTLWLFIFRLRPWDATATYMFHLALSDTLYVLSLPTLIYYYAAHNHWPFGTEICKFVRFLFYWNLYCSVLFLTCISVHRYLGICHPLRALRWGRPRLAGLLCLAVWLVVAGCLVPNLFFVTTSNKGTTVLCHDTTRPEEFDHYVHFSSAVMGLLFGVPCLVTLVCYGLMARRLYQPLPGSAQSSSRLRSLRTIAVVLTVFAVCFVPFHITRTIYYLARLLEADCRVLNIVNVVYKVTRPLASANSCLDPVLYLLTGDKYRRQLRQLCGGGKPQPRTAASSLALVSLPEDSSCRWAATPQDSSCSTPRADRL

Nc1ncnc2c1ncn2[C@@H]1O[C@H](COP(=O)(O)O)[C@@H](O)[C@H]1O
NE [1]: inactive | Activity (Rattus norvegicus): 100%

CSc1nc(N)c2ncn([C@@H]3O[C@H](COP(=O)(O)OP(=O)(O)OP(=O)(O)O)[C@@H](O)[C@H]3O)c2n1
EC50 (P2Y purinoceptor 1 [2]): 34 nM

Nc1ncnc2c1ncn2[C@@H]1O[C@H](COP(=O)(O)OP(=O)(O)CP(=O)(O)O)[C@@H](O)[C@H]1O
NE (P2Y purinoceptor 1 [3]): inactive | NE [1]: inactive | NE (P2Y purinoceptor 2 [4]): inactive

Nc1ncnc2c1ncn2C12CC1C(COP(=O)(O)OP(=O)(O)OP(=O)(O)O)C(O)C2O (centres undefined)
Activity [5]: 57% | Activity [6]: 34%

Nc1ncnc2c1ncn2C1C(O)C(O)C2(COP(=O)(O)OP(=O)(O)OP(=O)(O)O)CC12 (centres undefined)
Activity [5]: 52% | EC50 (P2Y purinoceptor 1 [7]): 14 nM | % of maximal effect [8]: 35% | Activity [6]: 4% | % of maximal effect [9]: 32% | EC50 (P2Y purinoceptor 2 [10]): 91 nM

C[S+]([O-])c1nc(N)c2ncn(C3O[C@H](COP(=O)(O)O)[C@@H](O)[C@H]3O)c2n1 (some centres undefined)
NE (P2Y purinoceptor 1 [3]): inactive | NE [1]: inactive

Nc1nc(Cl)nc2c1ncn2C1C(O)C(O)[C@@]2(COP(=O)(O)OP(=O)(O)OP(=O)(O)O)C[C@@H]12 (some centres undefined)
EC50 (P2Y purinoceptor 1 [7]): 3 nM | EC50 (P2Y purinoceptor 1 [2]): 7 nM | EC50 (P2Y purinoceptor 2 [10]): 1900 nM

Nc1ncnc2c1ncn2[C@@H]1O[C@H](COP(=O)(O)OP(=O)(O)OP(=O)(O)O)[C@@H](O)[C@H]1O [ADENOSINE TRIPHOSPHATE]
Activity [5]: 100% | Activity [6]: 100% | NE [11]: inactive | EC50 (P2Y purinoceptor 2 [10]): 85 nM

CSc1nc(N)c2ncn([C@H]3[C@H](O)[C@H](O)[C@@]4(COP(=O)(O)O)C[C@@H]34)c2n1
EC50 (P2Y purinoceptor 1 [7]): 1190 nM | NE [12]: inactive | EC50 (P2Y purinoceptor 1 [2]): 590 nM

CSc1nc(N)c2ncn([C@H]3[C@H](O)[C@H](O)[C@@]4(COP(=O)(O)OP(=O)(O)O)C[C@@H]34)c2n1
EC50 (P2Y purinoceptor 1 [7]): 0.88 nM | NE [12]: inactive | EC50 (P2Y purinoceptor 1 [2]): 0.4 nM | % of maximal effect (P2Y purinoceptor 2 [13]): 54% | NE [14]: inactive

CSc1nc(N)c2ncn([C@@H]3O[C@H](COP(=O)(O)OP(=O)(O)O)[C@@H](O)[C@H]3O)c2n1
NE (P2Y purinoceptor 2 [15]): inactive | NE [12]: inactive | NE [11]: inactive

From ChEMBL document CHEMBL1135410, “Adenine nucleotide analogues locked in a Northern methanocarba conformation: enhanced stability and potency as P2Y(1) receptor agonists” (J Med Chem, 2002)
